Assay outcomes deposited in PubChem BioAssay by several laboratories.
Hits are enriched below; roughly 1.2% of the tested compounds scored in any of these assays.
RBBP9 inh = blocks human serine hydrolase RBBP9. hit rate 0.2% among 220,000. inhibition, % at 7.94 µM. recombinant RBBP9, FP-Rh probe fluorescence polarization. AID 1515. O75884;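 active means inhibition above the campaign mean of all tested compounds plus 3 SD, cut at about 14% in these data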;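 further: plate controls were DMSO wells with RBBP9 for no effect and wells lacking RBBP9 protein for full effect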
Target sequence (O75884 whole entry, looked up): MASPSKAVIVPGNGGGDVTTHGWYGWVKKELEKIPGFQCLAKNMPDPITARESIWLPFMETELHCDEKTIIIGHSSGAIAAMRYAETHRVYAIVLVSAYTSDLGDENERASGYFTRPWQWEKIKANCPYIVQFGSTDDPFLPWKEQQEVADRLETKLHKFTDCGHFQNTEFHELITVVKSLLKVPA
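Assay system: recombinant human RBBP9; Reagent: Serine-hydrolase probe FP-Rh, 375 nM pre-mixing; Doses: 7.94 µM single dose, 0.794% DMSO; Incubation: 30 min then 45 min, 25 °C; Detection: fluorescence polarization (mP), excitation 525 nm, emission 598 nm; Evaluation: percent inhibition from mP, scaled between DMSO and no-protein wells.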
Rad51 HR inh = blocks human Rad51 in homologous recombination | inhibition, % at 10 µM | hRad51 DNA strand exchange, fluorescence dequenching | AID 1385 | hit rate 0.085% among 200,000 | Q06609;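 active means inhibition above 40% at the single screening dose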;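 further: 0% = DMSO control wells and 100% = blanks with heterologous ssDNA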
Target sequence (Q06609 whole entry, looked up): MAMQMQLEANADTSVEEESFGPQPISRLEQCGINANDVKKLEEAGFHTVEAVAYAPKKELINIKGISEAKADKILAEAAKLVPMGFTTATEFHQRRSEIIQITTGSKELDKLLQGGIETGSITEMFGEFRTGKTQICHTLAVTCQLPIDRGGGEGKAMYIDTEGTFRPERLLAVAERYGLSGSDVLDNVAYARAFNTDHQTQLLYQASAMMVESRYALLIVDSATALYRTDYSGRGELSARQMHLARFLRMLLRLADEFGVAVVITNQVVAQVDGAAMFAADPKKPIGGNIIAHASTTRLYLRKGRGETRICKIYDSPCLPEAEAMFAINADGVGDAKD
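System: hRad51 filaments on single-stranded DNA; reagent: Fluorescein- and BHQ1-tagged 47-mer duplex; compound dosing: one concentration, 10 µM final; timing: filaments 15 min 37 °C, then compound 30 min; measured by: fluorescein emission 520 nm, excitation 485 nm; benchmarks: per-plate controls and blanks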
FID counter = displaces DNA intercalator in HCV helicase counter-screen; hit rate 0.17% among 290,000; DNA fluorescent intercalator displacement, fluorescence; inhibition, % at 7.9 µM; in the data active means inhibition above about 37%;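 further: 0% = vehicle and 100% = reference compound; higher means more ethidium bromide displaced from hairpin DNA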
Wee1 stabilizer = human Wee1 degradation inhibition, primary screen | HeLa Luc-Wee1K328M stability, luciferase luminescence; 100% = proteasome inhibitor MG132 effect | hit rate 1.2% among 220,000 | reporter increase, % at 5 µM | P30291 | AID 1321;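 active means activation above the mean of all tested compounds plus 3 SD, set per screening run, cut at about 8.8% in these data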;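 further: cells exposed to compound for 20 h before luminescence read; 0% = DMSO alone and 100% = MG132 at 30 µM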
Wee1 degr conf = confirmation of human Wee1 degradation inhibitors; shares compounds with Wee1 stabilizer; HeLa Luc-Wee1K328M degradation, luminescence; vehicle 0%, proteasome-blocked wells 100%; activation, % at 5 µM; hit rate 4% among 1,100; in the data active means activation above about 8.9%
An asterisk follows results filed as active; / = no result shown.

SMILES	RBBP9 inh	Rad51 HR inh	FID counter	Wee1 stabilizer	Wee1 degr conf
CCCC(=O)N1CCN(c2ccc(NC(=O)c3cccs3)cc2Cl)CC1	-6	2	-23	16*	-1
C#CCOCCOCCOCCNc1nc(N2CCN(C(=O)[C@H](CCC(=O)O)n3cc(C(N)CO)nn3)CC2)nc(N2CCN(C(=O)[C@H](Cc3ccc(O)cc3)n3cc(C(N)CC(C)C)nn3)CC2)n1 (some centres not stated)	0	/	9	3	/
NC(=S)N/N=C/c1ccc(Br)o1	-6	-8	-3	17*	2
O=C(NCCCn1ccnc1)c1cc2ccccc2oc1=O	-5	-8	0	13*	2
CCOC(=O)C1CCN(c2nc(C)cc(C)c2C#N)CC1	0	-1	-16	3	/
CCN(CC)CCCNCC(=O)Nc1ccc2c(c1)CCC2	-3	8	15	0	/
CCOC(=O)c1ccc(NC(=O)COC(=O)Cc2csc(-c3ccccc3)n2)cc1	-6	-2	-9	-2	/
CCOC(=O)c1ccc(NC(=O)C(CC)(CC)C(=O)OCC)cc1	2	7	-21	16*	-2
O=C(CSc1nnc(Cc2ccccc2)n1-c1ccccc1)NNC(=O)Cc1ccccc1	-5	0	-19	17*	-4
Cc1ccc(C(C)C)c(OCc2nn(CC(=O)c3ccc(OC(F)F)cc3)c3[n+]2CCCCC3)c1	-8	-6	37*	18*	-2
CC(=O)Nc1cccc(/C(C)=N/NC(=O)c2cccc(S(=O)(=O)N3CCOCC3)c2)c1	-2	-11	-7	14*	-1
O=C(CN(C(=O)C1CSC(=O)C1)c1cccc(F)c1)NCc1ccc2c(c1)OCO2 (configuration not stated)	/	/	-19	/	/
CNC(=O)COc1ncnc2scc(-c3ccc(F)cc3)c12	-4	-7	-1	12*	1
Cc1ccccc1NC(=S)NC1(C)CCS(=O)(=O)C1 (configuration not stated)	-1	0	0	0	/
Nc1nc(-c2cccnc2)nn1C(=O)c1ccc(F)cc1	7	/	0	3	/
Cc1ccnc(-n2c(C)cc(/C=N/NC(=O)COc3cccc4cccnc34)c2C)c1	-7	8	-34	-1	/
Cc1cccc(-c2nc(CSc3nc4c(c(=O)[nH]3)CCC4)c(C)o2)c1	-6	/	-4	11*	-1
N#Cc1ccc(NC(=O)CSc2cn[nH]n2)cc1	/	/	-6	/	/
COc1cccc(C(=O)Nc2ccc(-c3nc4ccccc4o3)c(O)c2)c1	-9	0	-4	12*	2
COc1ccc(-c2noc(CN(C)Cc3ccc(C)o3)n2)cc1	-3	19	-10	12*	3
CC1CC(C)CN(C(=O)c2ccc3c(c2)N(Cc2ccccc2)CCS3)C1 (configuration not stated)	-1	6	-31	13*	0
Cc1cc(OCc2nnc(SC(C)C(=O)O)n2Cc2ccccc2)ccc1Cl (configuration not stated)	-3	1	-9	18*	-1
COc1cccc(-c2cc(C(=O)N3CCN(c4ncccn4)CC3)c3ccccc3n2)c1	-9	/	-31	5	/
NC(=O)c1cc(S(=O)(=O)NCc2ccc(Br)cc2)cs1	/	/	0	/	/
CNC(=O)Cn1nc(-c2ccc(C)c(S(=O)(=O)N(C)C)c2)c2ccccc2c1=O	-5	6	-13	1	/
SMILES	RBBP9 inh	Rad51 HR inh	FID counter	Wee1 stabilizer	Wee1 degr conf
CC1CC(C)CN(C(=S)SCc2nc(N)nc(Nc3ccccc3)n2)C1 (configuration not stated)	-2	/	-19	12*	-4
CCCn1c(SCC(=O)NCc2ccccc2Cl)n[nH]c1=O	-9	-5	-4	-2	/
O=c1c2c(ncn2C2CCCC2)n(Cc2ccccc2)c(=O)n1CCOc1ccccc1	2	3	-16	14*	1
CC(C)CCNC(=S)Nc1ccc2nc3n(c(=O)c2c1)CCCCC3	-7	/	-18	11*	1
COCCSc1ccccc1C(=O)N1CCOCC1	2	2	-3	0	/
COCCNC(=O)CN(CC1CCCO1)C(=O)CCC(=O)Nc1ccccn1 (configuration not stated)	-5	14	-3	11*	0
Cc1ccnc(N/N=C/c2ccccc2)n1	-2	2	-1	17*	3
CCN1C(=O)c2cccc3c(NC(=O)c4ccc(S(=O)(=O)N(C)C)cc4)ccc1c23	0	-8	-20	11*	5
O=C(NCc1ccc(OC(F)(F)F)cc1)C1CC(c2c(Cl)cccc2Cl)=NO1 (configuration not stated)	-4	-10	-16	2	/
Cc1ccc(Oc2ccc(OCC(=O)NC(CC(C)C)C(=O)O)cc2)cc1 (configuration not stated)	0	9	-24	14*	2
COc1ccc(C(=O)NCCCn2ccnc2)cc1[N+](=O)[O-]	-2	5	-2	18*	-1
CCN(CC)c1ccc(C(=O)Nc2cccc(F)c2)cc1	-1	-1	-7	14*	5
COCCNC(=O)C(c1c[nH]c2ccccc12)N(C(=O)c1snc(C(N)=O)c1N)c1cccc(OC)c1 (configuration not stated)	-6	-15	-25	1	/
c1ccc(C(c2ccccn2)c2ccccn2)cc1	-8	/	-5	0	/
Clc1cccc(Cl)c1-c1nnc2cccc(Cl)n12	-1	-5	-4	12*	-1
O=C(NC(=S)Nc1ccc(N2CCOCC2)cc1)c1ccc2c(c1)OCCO2	0	-13	-6	8	/
COc1ccc(OCCC(=O)N2CCOCC2)cc1	0	13	-2	12*	1
COc1cccc(CC(=O)Nc2nc3ccccc3[nH]2)c1	-2	6	-3	12*	1
Nc1nccnc1C(=O)OCC(=O)NNC(=O)c1ccccc1	/	/	-4	/	/
COc1ccc(OC)c(C2NC(=O)N(C)C(C)=C2C(=O)OCc2ccccc2)c1 (configuration not stated)	/	/	-39	/	/
Cc1ccc(-n2ncc(C#N)c2N)cc1	-6	21	3	11*	0
CCCn1c(N)c(N(CCOC)C(=O)c2ccc(F)cc2F)c(=O)[nH]c1=O	/	/	-11	/	/
COc1c(Br)cc(/C=N/n2c(-c3ccccc3)n[nH]c2=S)c(O)c1Br	/	/	0	/	/
N#Cc1ccccc1S(=O)(=O)N1CCN(c2cnccn2)CC1	-4	1	-4	0	/
CN(CCc1ccccn1)C(=S)Nc1ccc(Cl)c(Cl)c1	-5	3	-2	15*	3
CC(C)c1nnc(NC(=O)COc2ccccc2[N+](=O)[O-])s1	-8	1	-4	23*	-1
COC(=O)c1ccccc1NC(=O)C(C)Oc1ccccc1 (configuration not stated)	-4	7	-13	17*	2
COc1ccc(CN(Cc2cccn2C)S(=O)(=O)c2ccc(F)cc2)cc1	3	16	-22	11*	-1
Cc1cccc(NC(=O)c2cc3ccccc3oc2=O)c1	/	/	1	/	/
